Measured values taken from ChEMBL document CHEMBL5030505, “Assessment of NR4A Ligands That Directly Bind and Modulate the Orphan Nuclear Receptor Nurr1” (J Med Chem, 2020).
Calls of active or inactive are those of the source. The calls are words filed in the database; no cut-off is given here.

Tests used:
Assay type in all cases: cell-based
[1] = molecular target: Nuclear receptor subfamily 4 group A member 2 (Homo sapiens) (UniProt P43354); experiment: Modulation of full length human Nurr1 expressed in HEK293T cells co-transfected with RXRalpha and luciferase reporter plasmid harboring NBRE response element assessed as decrease in luciferase activity at 0.244 to 15.63 uM incubated for 18 by luciferase reporter gene assay; settings: filed as modulator, dose 0.244-15.63 µM, time 18.0 hrs
Nuclear receptor subfamily 4 group A member 2 (Homo sapiens), sequence (P43354 whole entry, the tested form may be a part): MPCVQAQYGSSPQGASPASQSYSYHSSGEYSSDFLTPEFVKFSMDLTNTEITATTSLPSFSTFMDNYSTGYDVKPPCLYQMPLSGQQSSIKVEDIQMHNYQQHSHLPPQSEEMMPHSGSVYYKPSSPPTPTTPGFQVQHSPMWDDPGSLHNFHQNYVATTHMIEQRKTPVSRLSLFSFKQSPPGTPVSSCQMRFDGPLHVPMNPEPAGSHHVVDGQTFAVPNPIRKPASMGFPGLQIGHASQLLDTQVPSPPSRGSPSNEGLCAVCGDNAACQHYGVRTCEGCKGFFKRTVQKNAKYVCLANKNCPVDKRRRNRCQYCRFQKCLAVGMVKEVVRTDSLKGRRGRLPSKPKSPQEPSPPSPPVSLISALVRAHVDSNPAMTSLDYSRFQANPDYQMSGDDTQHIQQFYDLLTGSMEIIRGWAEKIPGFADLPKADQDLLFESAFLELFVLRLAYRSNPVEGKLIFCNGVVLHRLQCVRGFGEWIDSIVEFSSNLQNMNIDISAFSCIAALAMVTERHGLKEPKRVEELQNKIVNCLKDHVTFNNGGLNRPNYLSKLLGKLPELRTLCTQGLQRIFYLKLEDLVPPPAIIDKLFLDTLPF
Outline: (§1)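 Full-length Nurr1 plasmid, alone (2 μg) or 1 μg plus full-length RXRα (1 μg), cotransfected with 3xNBRE- or 3xNurRE-luciferase reporter (6 μg) using Lipofectamine 2000, 18 h. Cells replated at 10,000/well for 4 h. Four ligand concentrations, or vehicle (water, ethanol or DMSO), added in quadruplicate for 18 h. Luciferase read. Fold change vs vehicle, mean ± s.e.m., one-way ANOVA vs vehicle.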

[2] = molecular target: Nuclear receptor subfamily 4 group A member 2 (Homo sapiens) (UniProt P43354); experiment: Modulation of full length human Nurr1 expressed in HEK293T cells co-transfected with luciferase reporter plasmid harboring NBRE response element assessed as decrease in luciferase activity at 0.244 to 15.63 uM incubated for 18 by luciferase reporter gene assay; settings: filed as modulator, dose 0.244-15.63 µM, time 18.0 hrs; outline: as §1
[3] = molecular target: Nuclear receptor subfamily 4 group A member 2 (Homo sapiens) (UniProt P43354); experiment: Modulation of full length human Nurr1 expressed in SKNBE(2) cells co-transfected with luciferase reporter plasmid harboring NBRE response element assessed as decrease in luciferase activity at 0.244 to 15.63 uM incubated for 18 by luciferase reporter gene assay; settings: SKNBE2, filed as modulator, dose 0.244-15.63 µM, time 18.0 hrs
Outline: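 Transfection of SK-N-BE(2)-C cells (1:1 EMEM/F12, 10% FBS, 37°C, 5% CO2) used full-length Nurr1 alone (2 μg, no RXRα) with 3xNBRE- or 3xNurRE-luciferase reporter (6 μg) for 18 h. Cells were replated at 10,000/well for 4 h, then exposed to ligand or vehicle in quadruplicate for 18 h. Luminescence was expressed as fold over vehicle, as mean ± s.e.m. (n=4) from 2 independent experiments, one-way ANOVA against vehicle.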

HEK-293T = experiment: Cytotoxicity against human HEK293T cells assessed as reduction in cell viability at 0.244 to 15.63 microM incubated for 18 hrs by Cell titer-glo assay; settings: dose 0.244-15.63 µM
Outline: (§2)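 Cells seeded at 1.5 million per 10-cm dish. Next day they were replated at 10,000 cells/well and rested 4 h. Ligand or vehicle (water, ethanol or DMSO, by ligand) was added in dose-response format in quadruplicate. After 18 h, viability was read by CellTiter-Glo luminescence. Data are mean ± s.e.m., generally representative of 2 independent experiments. One-way ANOVA versus vehicle.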

[4] = molecular target: Nuclear receptor subfamily 4 group A member 2 (Homo sapiens) (UniProt P43354); experiment: Modulation of full length human Nurr1 expressed in SKNBE(2) cells co-transfected with luciferase reporter plasmid harboring NurRE response element assessed as decrease in luciferase activity at 0.244 to 15.63 uM incubated for 18 by luciferase reporter gene assay; settings: SKNBE2, filed as modulator, dose 0.244-15.63 µM, time 18.0 hrs
[5] = molecular target: Nuclear receptor subfamily 4 group A member 2 (Homo sapiens) (UniProt P43354); experiment: Modulation of full length human Nurr1 expressed in SKNBE(2) cells co-transfected with RXRalpha and luciferase reporter plasmid harboring NurRE response element assessed as decrease in luciferase activity at 0.244 to 15.63 uM incubated for 18 by luciferase reporter gene assay; settings: SKNBE2, filed as modulator, dose 0.244-15.63 µM, time 18.0 hrs
Outline: (§3)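 SK-N-BE(2)-C cells were kept in 1:1 EMEM/F12 with 10% FBS at 37°C and 5% CO2. They were cotransfected with full-length Nurr1 (1 μg), full-length RXRα (1 μg) and 3xNBRE- or 3xNurRE-luc reporter (6 μg) for 18 h, replated at 10,000 cells/well for 4 h, and then treated with ligand or vehicle in quadruplicate for 18 h. The readout was luciferase luminescence as fold over vehicle, reported as mean ± s.e.m. (n=4) from 2 independent experiments, one-way ANOVA.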

[6] = molecular target: Nuclear receptor subfamily 4 group A member 2 (Homo sapiens) (UniProt P43354); experiment: Modulation of full length human Nurr1 expressed in PC12 cells co-transfected with luciferase reporter plasmid harboring NurRE response element assessed as decrease in luciferase activity at 0.244 to 15.63 uM incubated for 18 by luciferase reporter gene assay; settings: PC-12, filed as modulator, dose 0.244-15.63 µM, time 18.0 hrs
Outline: (§4)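 Here PC12 cells (FK-12 medium, 15% horse serum, 2.5% FBS, 37°C, 5% CO2) received full-length Nurr1 (2 μg) without RXRα, plus 3xNBRE- or 3xNurRE-luciferase reporter (6 μg), for 18 h. Cells were replated at 10,000/well for 4 h, then treated with ligand or vehicle in quadruplicate for 18 h. Luciferase luminescence was normalized to vehicle-treated cells. Results are mean ± s.e.m. (n=4) from 2 independent experiments, with one-way ANOVA against vehicle.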

PC-12 [7] = experiment: Cytotoxicity against rat PC-12 cells assessed as reduction in cell viability at 0.244 to 15.63 microM incubated for 18 hrs by Cell titer-glo assay; settings: pc-12, 18 h, dose 0.244-15.63 µM; outline: as §2
[8] = molecular target: Nuclear receptor subfamily 4 group A member 2 (Homo sapiens) (UniProt P43354); experiment: Modulation of full length human Nurr1 expressed in HEK293T cells co-transfected with RXRalpha and luciferase reporter plasmid harboring NurRE response element assessed as decrease in luciferase activity at 0.244 to 15.63 uM incubated for 18 by luciferase reporter gene assay; settings: filed as modulator, dose 0.244-15.63 µM, time 18.0 hrs; outline: as §1
SK-N-BE(2) = experiment: Cytotoxicity against human SKNBE2 cells assessed as reduction in cell viability at 0.244 to 15.63 uM incubated for 18 hrs by Cell titer-glo assay; settings: dose 0.244-15.63 µM; outline: as §2
HEK293T = experiment: Modulation of Gal4-fused VP16 expressed in HEK293T cells co-transfected with UAS repoter gene assessed as decrease in luciferase activity at 0.244 to 15.63 uM incubated for 18 hrs by luciferase reporter gene assay; settings: Human alphaherpesvirus 2, filed as modulator, dose 0.244-15.63 µM
Outline: (§5)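 Cells in 10-cm dishes were transfected with Gal4-VP16 expression plasmid (2 μg) plus 5xUAS-luciferase reporter (2 μg) for 18 h. They were replated at 10,000 cells/well for 4 h, then given ligand or vehicle (water, ethanol or DMSO) in quadruplicate for 18 h. Luciferase was read with Britelite Plus. Fold change is versus vehicle-treated cells, with one-way ANOVA versus vehicle.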

SKNBE2 = experiment: Modulation of Gal4-fused VP16 expressed in SKNBE(2) cells co-transfected with UAS repoter gene assessed as decrease in luciferase activity at 0.244 to 15.63 uM incubated for 18 hrs by luciferase reporter gene assay; settings: Human alphaherpesvirus 2, filed as modulator, dose 0.244-15.63 µM; outline: as §5
[9] = molecular target: Nuclear receptor subfamily 4 group A member 2 (Homo sapiens) (UniProt P43354); experiment: Modulation of full length human Nurr1 expressed in SKNBE(2) cells co-transfected with RXRalpha and luciferase reporter plasmid harboring NBRE response element assessed as decrease in luciferase activity at 0.244 to 15.63 uM incubated for 18 by luciferase reporter gene assay; settings: SKNBE2, filed as modulator, dose 0.244-15.63 µM, time 18.0 hrs; outline: as §3
PC-12 [10] = experiment: Modulation of Gal4-fused VP16 expressed in PC12 cells co-transfected with UAS repoter gene assessed as decrease in luciferase activity at 0.244 to 15.63 uM incubated for 18 hrs by luciferase reporter gene assay; settings: Human alphaherpesvirus 2, filed as modulator, dose 0.244-15.63 µM; outline: as §5
[11] = molecular target: Nuclear receptor subfamily 4 group A member 2 (Homo sapiens) (UniProt P43354); experiment: Modulation of full length human Nurr1 expressed in HEK293T cells co-transfected with luciferase reporter plasmid harboring NurRE response element assessed as decrease in luciferase activity at 0.244 to 15.63 uM incubated for 18 by luciferase reporter gene assay; settings: filed as modulator, dose 0.244-15.63 µM, time 18.0 hrs; outline: as §1
[12] = molecular target: Nuclear receptor subfamily 4 group A member 2 (Homo sapiens) (UniProt P43354); experiment: Modulation of full length human Nurr1 expressed in PC12 cells co-transfected with luciferase reporter plasmid harboring NBRE response element at 0.244 to 15.63 uM incubated for 18 by luciferase reporter gene assay; settings: PC-12, dose 0.244-15.63 µM, time 18.0 hrs; outline: as §4
[13] = molecular target: Nuclear receptor subfamily 4 group A member 2 (Homo sapiens) (UniProt P43354); experiment: Modulation of full length human Nurr1 expressed in PC12 cells co-transfected with RXRalpha and luciferase reporter plasmid harboring NurRE response element at 0.244 to 15.63 uM incubated for 18 by luciferase reporter gene assay; settings: PC-12, dose 0.244-15.63 µM, time 18.0 hrs
Outline: (§6)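 PC12 cells were grown at 37°C and 5% CO2 in […] medium with 15% horse serum and 2.5% FBS. They were transfected with full-length Nurr1 (1 μg) plus full-length RXRα (1 μg) and 3xNBRE- or 3xNurRE-luciferase reporter (6 μg) for 18 h, then replated at 10,000 cells/well for 4 h. Ligand or vehicle (water, ethanol or DMSO) was added in quadruplicate for 18 h. Luminescence was read as fold change over vehicle. Results are mean ± s.e.m., n=4, from 2 independent experiments, analysed by one-way ANOVA against vehicle.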

[14] = molecular target: Nuclear receptor subfamily 4 group A member 2 (Homo sapiens) (UniProt P43354); experiment: Modulation of full length human Nurr1 expressed in PC12 cells co-transfected with luciferase reporter plasmid harboring NurRE response element at 0.244 to 15.63 uM incubated for 18 by luciferase reporter gene assay; settings: PC-12, dose 0.244-15.63 µM; outline: as §4
[15] = molecular target: Nuclear receptor subfamily 4 group A member 2 (Homo sapiens) (UniProt P43354); experiment: Modulation of full length human Nurr1 expressed in PC12 cells co-transfected with RXRalpha and luciferase reporter plasmid harboring NBRE response element at 0.244 to 15.63 uM incubated for 18 by luciferase reporter gene assay; settings: PC-12, dose 0.244-15.63 µM, time 18.0 hrs; outline: as §6
[16] = molecular target: Nuclear receptor subfamily 4 group A member 2 (Homo sapiens) (UniProt P43354); experiment: Modulation of full length human Nurr1 expressed in SKNBE(2) cells co-transfected with luciferase reporter plasmid harboring NBRE response element at 0.244 to 15.63 uM incubated for 18 by luciferase reporter gene assay; settings: SKNBE2, dose 0.244-15.63 µM
[17] = molecular target: Nuclear receptor subfamily 4 group A member 2 (Homo sapiens) (UniProt P43354); experiment: Modulation of full length human Nurr1 expressed in SKNBE(2) cells co-transfected with RXRalpha and luciferase reporter plasmid harboring NurRE response element at 0.244 to 15.63 uM incubated for 18 by luciferase reporter gene assay; settings: SKNBE2, dose 0.244-15.63 µM, time 18.0 hrs; outline: as §3
[18] = molecular target: Nuclear receptor subfamily 4 group A member 2 (Homo sapiens) (UniProt P43354); experiment: Modulation of full length human Nurr1 expressed in HEK293T cells co-transfected with luciferase reporter plasmid harboring NurRE response element at 0.244 to 15.63 uM incubated for 18 by luciferase reporter gene assay; settings: dose 0.244-15.63 µM, time 18.0 hrs; outline: as §1
[19] = molecular target: Nuclear receptor subfamily 4 group A member 2 (Homo sapiens) (UniProt P43354); experiment: Modulation of full length human Nurr1 expressed in SKNBE(2) cells co-transfected with luciferase reporter plasmid harboring NurRE response element at 0.244 to 15.63 uM incubated for 18 by luciferase reporter gene assay; settings: SKNBE2, dose 0.244-15.63 µM, time 18.0 hrs
[20] = molecular target: Nuclear receptor subfamily 4 group A member 2 (Homo sapiens) (UniProt P43354); experiment: Modulation of full length human Nurr1 expressed in HEK293T cells co-transfected with RXRalpha and luciferase reporter plasmid harboring NurRE response element at 0.244 to 15.63 uM incubated for 18 by luciferase reporter gene assay; settings: dose 0.244-15.63 µM, time 18.0 hrs; outline: as §1
[21] = molecular target: Nuclear receptor subfamily 4 group A member 2 (Homo sapiens) (UniProt P43354); experiment: Modulation of full length human Nurr1 expressed in HEK293T cells co-transfected with luciferase reporter plasmid harboring NBRE response element at 0.244 to 15.63 uM incubated for 18 by luciferase reporter gene assay; settings: dose 0.244-15.63 µM, time 18.0 hrs; outline: as §1
[22] = molecular target: Nuclear receptor subfamily 4 group A member 2 (Homo sapiens) (UniProt P43354); experiment: Modulation of full length human Nurr1 expressed in HEK293T cells co-transfected with RXRalpha and luciferase reporter plasmid harboring NBRE response element at 0.244 to 15.63 uM incubated for 18 by luciferase reporter gene assay; settings: dose 0.244-15.63 µM, time 18.0 hrs; outline: as §1
[23] = molecular target: Nuclear receptor subfamily 4 group A member 2 (Homo sapiens) (UniProt P43354); experiment: Modulation of full length human Nurr1 expressed in SKNBE(2) cells co-transfected with RXRalpha and luciferase reporter plasmid harboring NBRE response element at 0.244 to 15.63 uM incubated for 18 by luciferase reporter gene assay; settings: SKNBE2, dose 0.244-15.63 µM; outline: as §3

C=C1C(=O)O[C@@H]2C[C@@]3(C)CCCC(=C)[C@@H]3C[C@H]12 [ISOALANTOLACTONE]
Activity [1]: Active | Activity [2]: Active | Activity [3]: Active | Activity (HEK-293T): Toxic | Activity [4]: Active | Activity [5]: Active | Activity [6]: Active | Activity (PC-12 [7]): Toxic | Activity [8]: Active | Activity (SK-N-BE(2)): Toxic | Activity (HEK293T): Active | Activity (SKNBE2): Active | Activity [9]: Active | Activity (PC-12 [10]): Active | Activity [11]: Active

CCCCCCCC(=O)c1cc(OC)c(OC)c(OC)c1CC(=O)OCC
Activity [12]: inactive | Activity [13]: inactive | Activity [14]: inactive | Activity [15]: inactive | Activity [16]: inactive | Activity [17]: inactive | Activity [18]: inactive | Activity (HEK-293T): Toxic | Activity [19]: inactive | Activity (PC-12 [7]): Toxic | Activity (SK-N-BE(2)): Toxic | Activity [20]: inactive | Activity (HEK293T): Active | Activity (SKNBE2): Active | Activity [21]: inactive | Activity [22]: inactive | Activity [23]: inactive | Activity (PC-12 [10]): Active
